This note sets out measurements from ChEMBL document CHEMBL1149780, “Unsaturated fluoro-ketopyranosyl nucleosides: synthesis and biological evaluation of 3-fluoro-4-keto-beta-d-glucopyranosyl derivatives of N(4)-benzoyl cytosine and N(6)-benzoyl adenine” (Eur J Med Chem, 2008).

The subject of assay [1] is Caco-2. The experiment in a line: Growth inhibition of human Caco-2 cells. The assay is classed as functional, cell-based. In short, it runs like this: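 Colony-formation assay: Caco-2 seeded at 10 cells/well in DMEM-10% FBS, given 3-fold dilutions (top 0.5 mg/mL), incubated 10 days at 37 °C. Colonies counted; colony number in treated (n = 2) vs control wells (n = 24) as %; IC50 from concentration-effect curve.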

For assay [2], the system named is Caco-2. The experiment in a line: Cytotoxicity against human Caco-2 cells after 72 hrs. The settings on record: Caco-2, 72 h. The assay is classed as functional. The method, boiled down: (§1)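 Caco-2, H4 (normal intestinal), MCF-7 and skin melanoma cells seeded at 6 × 10^6 cells per plate, given 3-fold serial dilutions (top 0.5 mg/mL; DMSO below 0.1%), 37 °C, 72 h.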

The subject of assay [3] is MCF7. Description: Tumor selectivity index, CC50 for human H4 cells to CC50 for human MCF7 cells. The format is functional.
Assay [4] is described as follows: Cytotoxicity against human melanoma cells after 72 hrs. The note with it: Melanoma cell. The assay is classed as functional. In short, it runs like this: as §1
Assay [5] relates to Rotavirus. Description: Antiviral activity against gastrointestinal rotavirus in human Caco-2 cells assessed as inhibition of infectivity following virus attachment. The assay is classed as functional, organism-based. In short, it runs like this: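 Caco-2 monolayers washed, exposed to rotavirus RF strain (1.5 TCID50/mL, 100 µL/well) for 1 h at 37 °C, 5% CO2; unbound virus washed off, then 3-fold serial compound dilutions added (top 0.5 mg/mL; DMSO below 0.1%).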

In assay [6] the test system is H4. Description: Cytotoxicity against human H4 cells after 72 hrs. The assay is classed as functional. The note with it: H4, 72 h. The method, boiled down: as §1
For assay [7], the system named is MCF7. Description: Cytotoxicity against human MCF7 cells after 72 hrs. The settings on record: MCF7, 72 h. The format is functional. In short, it runs like this:
as §1

For assay [8], the system named is H4. Description: Tumor selectivity index, CC50 for human H4 cells to CC50 for human Caco-2 cells. The format is functional.
The nature of assay [9]: Ratio of CC50 for Caco-2 cells to IC50 for rotavirus infected human Caco2 cells assessed as inhibition of infectivity following virus attachment.
Assay [10] deals with H4. The experiment in a line: Tumor selectivity index, CC50 for human H4 cells to CC50 for human melanoma cells. The format is functional.

As for `O=C(Nc1ncnc2ncn([C@H]3C=C(F)C(=O)[C@@H](COC(c4ccccc4)(c4ccccc4)c4ccccc4)O3)c12)c1ccccc1`, the results for the IC50 in [1] and in assay [5] were 1.1 µM and 799 µM, respectively. The CC50 – broadly, the concentration that lowers cell viability or growth by half – in assay [2] was 31.9 µM; in assay [4], 9.5 µM; in assay [6], 799 µM; in assay [7], 9.5 µM. Besides, the Ratio in assay [3] is given as 84.1; in [8] it was 25; in assay [10], 84.1. In addition, the “Ratio CC50/IC50” value in assay [9] was found to be 0.04.

Consider `O=c1[nH]cc(F)c(=O)[nH]1` [FLUOROURACIL], for which the Ratio is recorded as 5 in [3], 10 in [8] and 83.4 in [10].

For `Cc1cn([C@H]2C[C@H](N=[N+]=[N-])[C@@H](CO)O2)c(=O)[nH]c1=O` [ZIDOVUDINE], the CC50 in assay [2] was found to be 56.1 µM. For the same compound, the “Ratio CC50/IC50” value in [9] worked out at 2.5.
